Experimental data from ChEMBL document CHEMBL2086320, “New synthetic inhibitors of fatty acid synthase with anticancer activity” (J Med Chem, 2012).
pIC50: −log10 of the molar value. Activity calls are given as the source filed them. The rule behind the calls is not given here.

How the values were obtained:
[1] = molecular target: Fatty acid synthase (Homo sapiens) (UniProt P49327); assay: Inhibition of FASN in human SK-BR-3 cells assessed as oxidation of NADPH at 47 uM after 24 hrs by Spectrophotometric analysis relative to control; assay type: cell-based
Fatty acid synthase (Homo sapiens), sequence (P49327 whole entry, looked up): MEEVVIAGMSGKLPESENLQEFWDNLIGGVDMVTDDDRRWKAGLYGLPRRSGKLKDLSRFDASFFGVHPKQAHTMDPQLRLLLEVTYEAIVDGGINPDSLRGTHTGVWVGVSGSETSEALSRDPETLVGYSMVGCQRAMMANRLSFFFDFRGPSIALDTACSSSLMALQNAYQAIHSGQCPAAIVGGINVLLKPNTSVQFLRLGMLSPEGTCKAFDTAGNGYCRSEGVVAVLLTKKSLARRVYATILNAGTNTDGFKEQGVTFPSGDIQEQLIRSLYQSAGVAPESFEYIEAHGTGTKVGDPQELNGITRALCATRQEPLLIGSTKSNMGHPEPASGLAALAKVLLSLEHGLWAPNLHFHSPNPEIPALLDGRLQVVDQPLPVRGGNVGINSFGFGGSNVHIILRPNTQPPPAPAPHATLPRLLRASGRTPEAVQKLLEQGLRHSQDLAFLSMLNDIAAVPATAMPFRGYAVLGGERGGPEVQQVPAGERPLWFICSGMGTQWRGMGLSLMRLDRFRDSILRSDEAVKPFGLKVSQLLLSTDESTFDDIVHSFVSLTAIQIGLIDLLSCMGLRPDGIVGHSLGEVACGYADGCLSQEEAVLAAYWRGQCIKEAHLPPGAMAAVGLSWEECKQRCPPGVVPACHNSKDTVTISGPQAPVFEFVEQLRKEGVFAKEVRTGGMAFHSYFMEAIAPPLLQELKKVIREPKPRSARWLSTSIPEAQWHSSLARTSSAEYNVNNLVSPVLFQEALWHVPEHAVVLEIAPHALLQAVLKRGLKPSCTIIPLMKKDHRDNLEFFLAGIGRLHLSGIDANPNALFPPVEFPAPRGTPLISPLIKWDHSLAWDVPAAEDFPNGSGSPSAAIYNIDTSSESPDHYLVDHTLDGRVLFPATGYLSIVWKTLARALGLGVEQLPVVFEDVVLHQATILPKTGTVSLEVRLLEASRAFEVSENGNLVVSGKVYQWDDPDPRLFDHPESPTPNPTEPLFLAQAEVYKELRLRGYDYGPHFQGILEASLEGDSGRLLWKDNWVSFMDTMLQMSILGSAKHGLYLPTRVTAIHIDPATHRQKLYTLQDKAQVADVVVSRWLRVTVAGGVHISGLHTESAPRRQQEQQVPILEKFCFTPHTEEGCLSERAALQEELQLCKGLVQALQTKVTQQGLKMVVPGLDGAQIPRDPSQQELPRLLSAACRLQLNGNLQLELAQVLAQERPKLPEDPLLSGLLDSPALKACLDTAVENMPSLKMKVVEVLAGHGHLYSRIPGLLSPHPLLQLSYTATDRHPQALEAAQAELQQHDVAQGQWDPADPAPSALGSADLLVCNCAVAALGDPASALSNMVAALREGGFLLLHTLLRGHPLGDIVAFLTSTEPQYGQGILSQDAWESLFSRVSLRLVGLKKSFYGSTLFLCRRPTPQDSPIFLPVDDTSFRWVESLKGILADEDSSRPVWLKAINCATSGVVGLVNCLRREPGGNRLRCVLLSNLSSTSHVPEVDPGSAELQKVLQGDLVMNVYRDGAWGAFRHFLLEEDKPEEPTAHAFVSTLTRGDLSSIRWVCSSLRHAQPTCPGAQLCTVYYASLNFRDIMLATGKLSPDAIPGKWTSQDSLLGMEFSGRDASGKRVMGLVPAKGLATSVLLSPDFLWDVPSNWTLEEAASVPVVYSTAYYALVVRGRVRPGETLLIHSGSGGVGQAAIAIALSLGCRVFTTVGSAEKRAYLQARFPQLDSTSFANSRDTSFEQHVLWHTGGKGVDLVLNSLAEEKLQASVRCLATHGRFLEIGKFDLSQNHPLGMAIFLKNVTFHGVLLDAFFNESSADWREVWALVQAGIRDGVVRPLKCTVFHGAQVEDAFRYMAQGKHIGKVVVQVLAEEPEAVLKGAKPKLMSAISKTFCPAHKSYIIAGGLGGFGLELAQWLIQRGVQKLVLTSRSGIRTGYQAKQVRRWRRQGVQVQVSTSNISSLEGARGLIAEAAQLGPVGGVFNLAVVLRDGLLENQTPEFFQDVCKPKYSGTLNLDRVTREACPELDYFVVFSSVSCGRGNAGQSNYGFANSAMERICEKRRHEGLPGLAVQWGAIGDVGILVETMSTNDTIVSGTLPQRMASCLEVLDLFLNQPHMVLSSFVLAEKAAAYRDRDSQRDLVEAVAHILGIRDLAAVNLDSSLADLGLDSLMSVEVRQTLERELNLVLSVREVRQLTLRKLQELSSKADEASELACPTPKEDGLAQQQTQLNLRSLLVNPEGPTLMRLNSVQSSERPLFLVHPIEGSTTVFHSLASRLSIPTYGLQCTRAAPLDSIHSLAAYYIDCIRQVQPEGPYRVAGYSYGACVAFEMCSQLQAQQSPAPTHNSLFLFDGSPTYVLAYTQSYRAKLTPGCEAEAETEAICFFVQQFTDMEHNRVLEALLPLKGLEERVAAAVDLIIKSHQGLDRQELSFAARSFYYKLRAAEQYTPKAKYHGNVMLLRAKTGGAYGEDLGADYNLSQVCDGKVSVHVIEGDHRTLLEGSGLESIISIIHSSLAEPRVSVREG

SK-BR-3 = assay: Cytotoxicity against human SKBR3 cells after 48 hrs by MTT assay; assay type: functional, cell-based; conditions: SK-BR-3, 48 h
In short: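 MTT colorimetric assay: cells seeded at 5 or 7 x 10³ cells/well, attached overnight, then given fresh medium with a range of compound concentrations for 48 h at 37 °C, 5% CO2. MTT added for 3 h, formazan dissolved in DMSO, absorbance read at 570 or 540 nm. IC50 as mean±SEM from at least two independent experiments in duplicate or triplicate.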

[2] = molecular target: Fatty acid synthase (Homo sapiens) (UniProt P49327); assay: Inhibition of FASN in human SK-BR-3 cells assessed as oxidation of NADPH at 26 uM after 24 hrs by Spectrophotometric analysis relative to control; assay type: cell-based
[3] = molecular target: Fatty acid synthase (Homo sapiens) (UniProt P49327); assay: Inhibition of FASN in human SK-BR-3 cells assessed as oxidation of NADPH at 8 uM after 24 hrs by Spectrophotometric analysis relative to control; assay type: cell-based
[4] = molecular target: Fatty acid synthase (Homo sapiens) (UniProt P49327); assay: Inhibition of FASN in human SK-BR-3 cells assessed as oxidation of NADPH at 22 uM after 24 hrs by Spectrophotometric analysis relative to control; assay type: cell-based
[5] = molecular target: Fatty acid synthase (Homo sapiens) (UniProt P49327); assay: Inhibition of FASN in human SK-BR-3 cells assessed as oxidation of NADPH at 76 uM after 24 hrs by Spectrophotometric analysis relative to control; assay type: cell-based
[6] = molecular target: Receptor tyrosine-protein kinase erbB-2 (Homo sapiens) (UniProt P04626); assay: Inhibition of HER2 phosphorylation in human SK-BR-3 cells after 6 hrs by Western blot analysis; assay type: cell-based; conditions: concentration not given here
Receptor tyrosine-protein kinase erbB-2 (Homo sapiens), sequence (P04626 whole entry): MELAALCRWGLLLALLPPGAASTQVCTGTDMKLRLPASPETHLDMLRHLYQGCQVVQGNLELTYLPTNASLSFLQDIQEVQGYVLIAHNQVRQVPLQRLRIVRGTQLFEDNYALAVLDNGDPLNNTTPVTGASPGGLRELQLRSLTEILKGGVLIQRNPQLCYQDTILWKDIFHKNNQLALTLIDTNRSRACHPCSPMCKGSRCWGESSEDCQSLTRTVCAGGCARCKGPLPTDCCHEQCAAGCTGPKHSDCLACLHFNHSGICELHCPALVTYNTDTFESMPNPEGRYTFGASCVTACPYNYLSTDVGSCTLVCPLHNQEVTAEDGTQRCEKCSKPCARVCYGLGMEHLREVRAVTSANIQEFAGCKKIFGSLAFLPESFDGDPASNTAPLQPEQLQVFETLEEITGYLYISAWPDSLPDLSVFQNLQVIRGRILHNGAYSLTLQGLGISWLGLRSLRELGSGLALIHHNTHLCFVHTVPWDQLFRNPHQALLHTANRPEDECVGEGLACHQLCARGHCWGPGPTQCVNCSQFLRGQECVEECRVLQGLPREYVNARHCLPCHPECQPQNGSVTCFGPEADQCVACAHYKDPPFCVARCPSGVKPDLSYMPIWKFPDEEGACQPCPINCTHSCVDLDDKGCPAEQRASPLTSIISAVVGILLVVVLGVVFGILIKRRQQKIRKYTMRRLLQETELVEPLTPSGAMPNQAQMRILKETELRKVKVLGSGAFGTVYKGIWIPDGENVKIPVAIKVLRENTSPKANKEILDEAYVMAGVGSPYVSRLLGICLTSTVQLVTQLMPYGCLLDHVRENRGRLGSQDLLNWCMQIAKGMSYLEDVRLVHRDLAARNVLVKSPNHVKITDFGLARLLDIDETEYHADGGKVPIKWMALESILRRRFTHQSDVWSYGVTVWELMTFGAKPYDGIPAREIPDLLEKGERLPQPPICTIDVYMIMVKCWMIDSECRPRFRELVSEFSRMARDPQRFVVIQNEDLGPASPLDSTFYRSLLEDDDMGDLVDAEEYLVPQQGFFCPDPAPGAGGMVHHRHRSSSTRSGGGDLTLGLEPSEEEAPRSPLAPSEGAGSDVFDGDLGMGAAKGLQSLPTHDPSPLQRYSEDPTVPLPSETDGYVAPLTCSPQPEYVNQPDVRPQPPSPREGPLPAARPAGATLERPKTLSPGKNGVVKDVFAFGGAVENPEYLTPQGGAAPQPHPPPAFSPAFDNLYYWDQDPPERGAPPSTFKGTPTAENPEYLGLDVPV
In short: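 SK-Br3 cells treated for 6, 12 or 24 h, harvested with trypsin-EDTA, lysed in Tris-HCl pH 7.5/EDTA/NaCl/PMSF buffer at 4 °C. Equal protein run on 3-8% SDS-PAGE and transferred to nitrocellulose. Membranes probed overnight at 4 °C with anti-phospho-HER2 mouse monoclonal, then peroxidase secondary and chemiluminescence. Re-probed for β-actin as loading control. Gels are representative of at least two independent experiments.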

[7] = molecular target: Fatty acid synthase (Homo sapiens) (UniProt P49327); assay: Inhibition of FASN in human SK-BR-3 cells assessed as oxidation of NADPH at 5 uM after 24 hrs by Spectrophotometric analysis relative to control; assay type: cell-based
[8] = molecular target: Fatty acid synthase (Homo sapiens) (UniProt P49327); assay: Inhibition of FASN in human SK-BR-3 cells assessed as oxidation of NADPH at 17 uM after 24 hrs by Spectrophotometric analysis relative to control; assay type: cell-based
[9] = molecular target: Fatty acid synthase (Homo sapiens) (UniProt P49327); assay: Inhibition of FASN in human SK-BR-3 cells assessed as oxidation of NADPH at 28 uM after 24 hrs by Spectrophotometric analysis relative to control; assay type: cell-based
[10] = molecular target: Fatty acid synthase (Homo sapiens) (UniProt P49327); assay: Inhibition of FASN in human SK-BR-3 cells assessed as oxidation of NADPH at 41 uM after 24 hrs by Spectrophotometric analysis relative to control; assay type: cell-based
[11] = molecular target: Fatty acid synthase (Homo sapiens) (UniProt P49327); assay: Inhibition of FASN in human SK-BR-3 cells assessed as oxidation of NADPH at 42 uM after 24 hrs by Spectrophotometric analysis relative to control; assay type: cell-based
[12] = molecular target: Fatty acid synthase (Homo sapiens) (UniProt P49327); assay: Inhibition of FASN in human SK-BR-3 cells assessed as oxidation of NADPH at 31 uM after 24 hrs by Spectrophotometric analysis relative to control; assay type: cell-based
[13] = molecular target: Fatty acid synthase (Homo sapiens) (UniProt P49327); assay: Inhibition of FASN in human SK-BR-3 cells assessed as oxidation of NADPH at 78 uM after 24 hrs by Spectrophotometric analysis relative to control; assay type: cell-based
[14] = molecular target: Fatty acid synthase (Homo sapiens) (UniProt P49327); assay: Inhibition of FASN in human SK-BR-3 cells assessed as oxidation of NADPH at 23 uM after 24 hrs by Spectrophotometric analysis relative to control; assay type: cell-based
[15] = molecular target: Fatty acid synthase (Homo sapiens) (UniProt P49327); assay: Inhibition of FASN in human SK-BR-3 cells assessed as oxidation of NADPH at 36 uM after 24 hrs by Spectrophotometric analysis relative to control; assay type: cell-based
[16] = molecular target: Fatty acid synthase (Homo sapiens) (UniProt P49327); assay: Inhibition of FASN in human SK-BR-3 cells assessed as oxidation of NADPH at 25 uM after 24 hrs by Spectrophotometric analysis relative to control; assay type: cell-based
[17] = molecular target: Fatty acid synthase (Homo sapiens) (UniProt P49327); assay: Inhibition of FASN in human SK-BR-3 cells assessed as oxidation of NADPH at 39 uM after 24 hrs by Spectrophotometric analysis relative to control; assay type: cell-based

O=C(Oc1ccc2cccc(OC(=O)c3cc(O)c(O)c(O)c3)c2c1)c1cc(O)c(O)c(O)c1
inhibition [1]: inactive
pIC50 (SK-BR-3): 4.33

O=C(O[C@@H]1CCCC[C@H]1OC(=O)c1cc(O)c(O)c(O)c1)c1cc(O)c(O)c(O)c1 (relative stereo)
pIC50 (SK-BR-3): < 3.82

O=C(Oc1ccc2ccc(OC(=O)c3cc(O)c(O)c(O)c3)cc2c1)c1cc(O)c(O)c(O)c1
inhibition [2]: inactive
pIC50 (SK-BR-3): 4.59

COc1cc(OC(=O)c2cc(O)c(O)c(O)c2)ccc1OC(=O)c1cc(O)c(O)c(O)c1
inhibition [3]: inactive
pIC50 (SK-BR-3): 5.10

O=C(O[C@H]1CC[C@@H](OC(=O)c2cc(O)c(O)c(O)c2)c2ccccc21)c1cc(O)c(O)c(O)c1
inhibition [4]: inactive
pIC50 (SK-BR-3): 4.66

O=C(Oc1ccc(OC(=O)c2cc(O)c(O)c(O)c2)c2ccccc12)c1cc(O)c(O)c(O)c1
pIC50 (SK-BR-3): 4.54

O=C(Oc1cc2ccccc2cc1OC(=O)c1cc(O)c(O)c(O)c1)c1cc(O)c(O)c(O)c1
inhibition [5]: 31%
pIC50 (SK-BR-3): 4.12

O=C(O[C@@H]1Cc2c(O)cc(O)cc2O[C@@H]1c1cc(O)c(O)c(O)c1)c1cc(O)c(O)c(O)c1 [EPIGALOCATECHIN GALLATE]
inhibition [6]: 18%
pIC50 (SK-BR-3): 3.83

O=C(OCCOC(=O)c1cc(O)c(O)c(O)c1)c1cc(O)c(O)c(O)c1
pIC50 (SK-BR-3): < 3.82

O=C(Oc1ccc2cc(OC(=O)c3cc(O)c(O)c(O)c3)ccc2c1)c1cc(O)c(O)c(O)c1
pIC50 (SK-BR-3): 5.30
inhibition [7]: inactive

O=C(Oc1cc(OC(=O)c2cc(O)c(O)c(O)c2)c2ccccc2c1)c1cc(O)c(O)c(O)c1
pIC50 (SK-BR-3): 4.68

O=C(Oc1ccc(OC(=O)c2cc(O)c(O)c(O)c2)c(-c2ccccc2)c1)c1cc(O)c(O)c(O)c1
inhibition [8]: inactive
pIC50 (SK-BR-3): 4.77

COC(=O)c1cc(OC(=O)c2cc(O)c(O)c(O)c2)c2ccccc2c1OC(=O)c1cc(O)c(O)c(O)c1
inhibition [9]: inactive
pIC50 (SK-BR-3): 4.55

O=C(Oc1cccc2c(OC(=O)c3cc(O)c(O)c(O)c3)cccc12)c1cc(O)c(O)c(O)c1
inhibition [2]: 30%
pIC50 (SK-BR-3): 4.59

O=C(Oc1ccc(OC(=O)c2cc(O)c(O)c(O)c2)c2c1CCCC2)c1cc(O)c(O)c(O)c1
pIC50 (SK-BR-3): 4.39
inhibition [10]: inactive

O=C(Oc1ccc2ccccc2c1OC(=O)c1cc(O)c(O)c(O)c1)c1cc(O)c(O)c(O)c1
pIC50 (SK-BR-3): 4.13

O=C(O[C@H]1CCCC[C@H]1OC(=O)c1cc(O)c(O)c(O)c1)c1cc(O)c(O)c(O)c1
pIC50 (SK-BR-3): < 3.82

O=C(Oc1ccccc1OC(=O)c1cc(O)c(O)c(O)c1)c1cc(O)c(O)c(O)c1
pIC50 (SK-BR-3): 3.90

O=C(O[C@H]1CC[C@H](OC(=O)c2cc(O)c(O)c(O)c2)c2ccccc21)c1cc(O)c(O)c(O)c1
inhibition [11]: 41%
pIC50 (SK-BR-3): 4.38

O=C(Oc1cc2c(c(OC(=O)c3cc(O)c(O)c(O)c3)c1)CCCC2)c1cc(O)c(O)c(O)c1
pIC50 (SK-BR-3): 4.51
inhibition [12]: inactive

O=C(Oc1cccc(OC(=O)c2cc(O)c(O)c(O)c2)c1)c1cc(O)c(O)c(O)c1
inhibition [11]: inactive
pIC50 (SK-BR-3): 4.38

O=C(Oc1cccc2cccc(OC(=O)c3cc(O)c(O)c(O)c3)c12)c1cc(O)c(O)c(O)c1
inhibition [13]: inactive
pIC50 (SK-BR-3): 4.11

Cc1cc(OC(=O)c2cc(O)c(O)c(O)c2)ccc1OC(=O)c1cc(O)c(O)c(O)c1
inhibition [14]: inactive
pIC50 (SK-BR-3): 4.64

COC(=O)c1cc(OC(=O)c2cc(O)c(O)c(O)c2)ccc1OC(=O)c1cc(O)c(O)c(O)c1
inhibition [15]: 43%
pIC50 (SK-BR-3): 4.44

O=C(Oc1ccc(OC(=O)c2cc(O)c(O)c(O)c2)cc1)c1cc(O)c(O)c(O)c1
pIC50 (SK-BR-3): 4.60
inhibition [16]: inactive

O=C(Oc1ccc2c(OC(=O)c3cc(O)c(O)c(O)c3)cccc2c1)c1cc(O)c(O)c(O)c1
pIC50 (SK-BR-3): 4.41
inhibition [17]: inactive
